Measured values reported in ChEMBL document CHEMBL4033777, “Next-Generation Hypoxic Cell Radiosensitizers: Nitroimidazole Alkylsulfonamides” (J Med Chem, 2018).
Values after ≈ are worked out from the molar mass of the structure shown.

Legend:
[1] = system: HCT-116; assay: Hypoxic cytotoxicity ratio of IC50 for human HCT116 cells under oxic condition to IC50 for human HCT116 cells under anoxic condition
Outline: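 HCT116 cells, 700 per well and attached 2 h, got a 4 h exposure to 3-fold serial dilutions (<1% DMSO) under air or in a Pd-catalyst anaerobic chamber with pre-equilibrated medium. Cells were washed, regrown 5 days, and stained with sulforhodamine B to give IC50. HCR = oxic IC50 / anoxic IC50.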

[2] = system: HCT-116; assay: Hypoxia radiosensitization activity in human HCT116 cells assessed as sensitizer enhancement ratio by measuring ratio of radiation dose for 1% survival in absence to presence of compound at 4.39 mM preincubated for 1 hr followed by irradiation measured after 10 days by methylene blue staining-based cell counting method relative to misonidazole; type: functional
[3] = Electrophilicity of the compound in pH 7 phosphate buffer assessed as one-electron reduction potential
Outline: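 The one-electron reduction potential was set by pulse radiolysis equilibria at pH 7.0 (2.5 mM phosphate), established within 20 µs against benzylviologen, methylviologen or triquat. ΔE came from equilibrium constants via the Nernst equation, at three concentration ratios and 22 ± 2 °C.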

[4] = system: HCT-116; assay: Hypoxia radiosensitization activity in human HCT116 cells assessed as survival ratio by measuring ratio of cell survival with 15 Gy radiation in absence to presence of compound at anoxic IC50 preincubated for 1 hr followed by 15 Gy irradiation measured after 10 days by methylene blue staining-based cell counting method; type: functional
Outline: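 Anoxic HCT116 cells were seeded at 10^5/well and treated at the anoxic IC50 concentration for 1 h at room temperature. They were irradiated with 15 Gy (60Co, ~2 Gy/min) in a sealed steel box, then plated clonogenically. Colonies of >50 cells were counted […]. SR15 = survival with radiation / survival with drug + radiation.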

[5] = system: HCT-116; assay: Hypoxia radiosensitization activity in human HCT116 cells assessed as sensitizer enhancement ratio by measuring ratio of radiation dose for 1% survival in absence to presence of compound at 4.39 mM preincubated for 1 hr followed by irradiation measured after 10 days by methylene blue staining-based cell counting method; type: functional
[6] = system: HCT-116; assay: Hypoxia radiosensitization activity in human HCT116 cells assessed as survival ratio by measuring ratio of cell survival with radiation in absence to presence of compound at 4.39 mM preincubated for 1 hr followed by 6 to 29 Gy irradiation measured after 10 days by methylene blue staining-based cell counting method; type: functional
[7] = system: HCT-116; assay: Hypoxia radiosensitization activity in human HCT116 cells assessed as survival ratio by measuring ratio of cell survival with radiation in absence to presence of compound at 4.39 mM preincubated for 1 hr followed by 6 to 29 Gy irradiation measured after 10 days by methylene blue staining-based cell counting method relative to misonidazole; type: functional
[8] = system: HCT-116; assay: Cytotoxicity against human HCT116 cells incubated for 4 hrs under anaerobic condition measured after 5 days by sulforhodamine B assay; type: functional, cell-based
Outline: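 STR-authenticated, mycoplasma-free HCT116 cells in αMEM + 5% FCS were seeded at 700 cells/well and allowed 2 h to attach. Drug was added from DMSO stocks (<1% DMSO) in serial 3-fold dilutions for 4 h, oxic or anoxic (Pd-catalyst anaerobic chamber, medium pre-equilibrated ≥3 days). After washing, cells regrew for 5 days before SRB staining and IC50 determination.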

[9] = Solubility of the compound in alphaMEM containing 5% FCS and 1% DMSO by HPLC analysis; type: physicochemical
Outline: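 Saturated drug solutions were incubated at 37 °C in αMEM with 5% FCS and 1% DMSO. Dissolved drug was quantified by HPLC.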

[10] = system: HCT-116; assay: Cytotoxicity against human HCT116 cells at anoxic IC50 incubated for 1 hr at 21 degC by clonogenic survival assay; details: hct-116, 1 h
[11] = system: HCT-116; assay: Hypoxia radiosensitization activity in human HCT116 cells assessed as survival ratio by measuring ratio of cell survival with radiation in absence to presence of compound at 2.86 mM preincubated for 1 hr followed by 6 to 29 Gy irradiation measured after 10 days by methylene blue staining-based cell counting method relative to misonidazole; type: functional
[12] = system: HCT-116; assay: Hypoxia radiosensitization activity in human HCT116 cells assessed as survival ratio by measuring ratio of cell survival with radiation in absence to presence of compound at 2.86 mM preincubated for 1 hr followed by 6 to 29 Gy irradiation measured after 10 days by methylene blue staining-based cell counting method; type: functional
[13] = system: HCT-116; assay: Hypoxia radiosensitization activity in human HCT116 cells assessed as survival ratio by measuring ratio of cell survival with radiation in absence to presence of compound at 1.34 mM preincubated for 1 hr followed by 6 to 29 Gy irradiation measured after 10 days by methylene blue staining-based cell counting method; type: functional
[14] = system: HCT-116; assay: Hypoxia radiosensitization activity in human HCT116 cells assessed as survival ratio by measuring ratio of cell survival with radiation in absence to presence of compound at 1.34 mM preincubated for 1 hr followed by 6 to 29 Gy irradiation measured after 10 days by methylene blue staining-based cell counting method relative to misonidazole; type: functional
[15] = system: HCT-116; assay: Hypoxia radiosensitization activity in human HCT116 cells assessed as survival ratio by measuring ratio of cell survival with radiation in absence to presence of compound at 0.52 mM preincubated for 1 hr followed by 6 to 29 Gy irradiation measured after 10 days by methylene blue staining-based cell counting method relative to misonidazole; type: functional
[16] = system: HCT-116; assay: Hypoxia radiosensitization activity in human HCT116 cells assessed as survival ratio by measuring ratio of cell survival with radiation in absence to presence of compound at 0.52 mM preincubated for 1 hr followed by 6 to 29 Gy irradiation measured after 10 days by methylene blue staining-based cell counting method; type: functional
[17] = system: HCT-116; assay: Hypoxia radiosensitization activity in human HCT116 cells assessed as survival ratio by measuring ratio of cell survival with radiation in absence to presence of compound at 2.32 mM preincubated for 1 hr followed by 6 to 29 Gy irradiation measured after 10 days by methylene blue staining-based cell counting method relative to misonidazole; type: functional
[18] = system: HCT-116; assay: Hypoxia radiosensitization activity in human HCT116 cells assessed as survival ratio by measuring ratio of cell survival with radiation in absence to presence of compound at 2.32 mM preincubated for 1 hr followed by 6 to 29 Gy irradiation measured after 10 days by methylene blue staining-based cell counting method; type: functional
[19] = system: HCT-116; assay: Hypoxia radiosensitization activity in human HCT116 cells assessed as sensitizer enhancement ratio by measuring ratio of radiation dose for 1% survival in absence to presence of compound at 2.32 mM preincubated for 1 hr followed by irradiation measured after 10 days by methylene blue staining-based cell counting method; type: functional
[20] = system: HCT-116; assay: Hypoxia radiosensitization activity in human HCT116 cells assessed as sensitizer enhancement ratio by measuring ratio of radiation dose for 1% survival in absence to presence of compound at 2.32 mM preincubated for 1 hr followed by irradiation measured after 10 days by methylene blue staining-based cell counting method relative to misonidazole; type: functional
[21] = system: HCT-116; assay: Hypoxia radiosensitization activity in human HCT116 cells assessed as sensitizer enhancement ratio by measuring ratio of radiation dose for 1% survival in absence to presence of compound at 0.82 mM preincubated for 1 hr followed by irradiation measured after 10 days by methylene blue staining-based cell counting method relative to misonidazole; type: functional
[22] = system: HCT-116; assay: Hypoxia radiosensitization activity in human HCT116 cells assessed as survival ratio by measuring ratio of cell survival with radiation in absence to presence of compound at 0.82 mM preincubated for 1 hr followed by 6 to 29 Gy irradiation measured after 10 days by methylene blue staining-based cell counting method; type: functional
[23] = system: HCT-116; assay: Hypoxia radiosensitization activity in human HCT116 cells assessed as sensitizer enhancement ratio by measuring ratio of radiation dose for 1% survival in absence to presence of compound at 0.82 mM preincubated for 1 hr followed by irradiation measured after 10 days by methylene blue staining-based cell counting method; type: functional
[24] = system: HCT-116; assay: Hypoxia radiosensitization activity in human HCT116 cells assessed as survival ratio by measuring ratio of cell survival with radiation in absence to presence of compound at 0.82 mM preincubated for 1 hr followed by 6 to 29 Gy irradiation measured after 10 days by methylene blue staining-based cell counting method relative to misonidazole; type: functional
[25] = system: HCT-116; assay: Hypoxia radiosensitization activity in human HCT116 cells assessed as survival ratio by measuring ratio of cell survival with radiation in absence to presence of compound at 0.7 mM preincubated for 1 hr followed by 6 to 29 Gy irradiation measured after 10 days by methylene blue staining-based cell counting method relative to misonidazole; type: functional
[26] = system: HCT-116; assay: Hypoxia radiosensitization activity in human HCT116 cells assessed as survival ratio by measuring ratio of cell survival with radiation in absence to presence of compound at 0.7 mM preincubated for 1 hr followed by 6 to 29 Gy irradiation measured after 10 days by methylene blue staining-based cell counting method; type: functional
[27] = system: HCT-116; assay: Hypoxia radiosensitization activity in human HCT116 cells assessed as survival ratio by measuring ratio of cell survival with radiation in absence to presence of compound at 5 mM preincubated for 1 hr followed by 6 to 29 Gy irradiation measured after 10 days by methylene blue staining-based cell counting method; type: functional
[28] = system: HCT-116; assay: Hypoxia radiosensitization activity in human HCT116 cells assessed as sensitizer enhancement ratio by measuring ratio of radiation dose for 1% survival in absence to presence of compound at 5 mM preincubated for 1 hr followed by irradiation measured after 10 days by methylene blue staining-based cell counting method relative to misonidazole; type: functional
[29] = system: HCT-116; assay: Hypoxia radiosensitization activity in human HCT116 cells assessed as sensitizer enhancement ratio by measuring ratio of radiation dose for 1% survival in absence to presence of compound at 5 mM preincubated for 1 hr followed by irradiation measured after 10 days by methylene blue staining-based cell counting method; type: functional
[30] = system: HCT-116; assay: Hypoxia radiosensitization activity in human HCT116 cells assessed as survival ratio by measuring ratio of cell survival with radiation in absence to presence of compound at 5 mM preincubated for 1 hr followed by 6 to 29 Gy irradiation measured after 10 days by methylene blue staining-based cell counting method relative to misonidazole; type: functional
[31] = system: HCT-116; assay: Hypoxia radiosensitization activity in human HCT116 cells assessed as sensitizer enhancement ratio by measuring ratio of radiation dose for 1% survival in absence to presence of compound at 2.76 mM preincubated for 1 hr followed by irradiation measured after 10 days by methylene blue staining-based cell counting method; type: functional
[32] = system: HCT-116; assay: Hypoxia radiosensitization activity in human HCT116 cells assessed as sensitizer enhancement ratio by measuring ratio of radiation dose for 1% survival in absence to presence of compound at 2.76 mM preincubated for 1 hr followed by irradiation measured after 10 days by methylene blue staining-based cell counting method relative to misonidazole; type: functional
[33] = system: HCT-116; assay: Hypoxia radiosensitization activity in human HCT116 cells assessed as survival ratio by measuring ratio of cell survival with radiation in absence to presence of compound at 2.76 mM preincubated for 1 hr followed by 6 to 29 Gy irradiation measured after 10 days by methylene blue staining-based cell counting method; type: functional
[34] = system: HCT-116; assay: Hypoxia radiosensitization activity in human HCT116 cells assessed as survival ratio by measuring ratio of cell survival with radiation in absence to presence of compound at 2.76 mM preincubated for 1 hr followed by 6 to 29 Gy irradiation measured after 10 days by methylene blue staining-based cell counting method relative to misonidazole; type: functional

SMILES	Ratio IC50 [1]	Ratio [4]	IC50 [8]	solubility [9]	Activity [10]	other results
COCCNS(=O)(=O)CCn1cncc1[N+](=O)[O-]	2.5	122	4400 µM	24.4 mM (≈ 6.79 mg/mL)	Non-Toxic	fold change (FC) [2]: 1.08; Activity [3]: -450 mV; Ratio [5]: 1.56; Ratio [6]: 26; fold change (FC) [7]: 2.23
COCCNS(=O)(=O)CCn1c([N+](=O)[O-])cnc1C	–	–	–	–	Non-Toxic	fold change (FC) [11]: 0.58; Ratio [12]: 4.8
Cc1ncc([N+](=O)[O-])n1CCS(=O)(=O)NCCN1CCCCC1	–	–	–	–	Non-Toxic	Ratio [13]: 24; fold change (FC) [14]: 2.36
COCCNS(=O)(=O)Cn1cnc([N+](=O)[O-])c1	–	–	–	–	Non-Toxic	fold change (FC) [15]: 0.44; Ratio [16]: 1.3
O=[N+]([O-])c1cncn1CS(=O)(=O)NCCO	4	181	2300 µM	23.7 mM (≈ 5.93 mg/mL)	Non-Toxic	fold change (FC) [17]: 14.8; Ratio [18]: 114; Ratio [19]: 1.81; fold change (FC) [20]: 1.28
Cc1ncc([N+](=O)[O-])n1CCS(=O)(=O)NCCN(C)C	6	11	800 µM	46.8 mM (≈ 14.3 mg/mL)	Non-Toxic	fold change (FC) [21]: 1.06; Ratio [22]: 14.9; Ratio [23]: 1.57; fold change (FC) [24]: 1.51
Cc1ncc([N+](=O)[O-])n1CCS(=O)(=O)NCCN1CCCC1	–	–	–	–	Non-Toxic	fold change (FC) [25]: 1.51; Ratio [26]: 13.6
O=[N+]([O-])c1cncn1CCS(=O)(=O)NCCO	2	282	5300 µM	69.3 mM (≈ 18.3 mg/mL)	Non-Toxic	Ratio [27]: 163; fold change (FC) [28]: 1.23; Ratio [29]: 1.81; fold change (FC) [30]: 12.1
Cc1ncc([N+](=O)[O-])n1CCS(=O)(=O)NCCCN1CCOCC1	0.8	8	2800 µM	> 55.2 mM	Non-Toxic	Ratio [31]: 1.68; fold change (FC) [32]: 1.2; Ratio [33]: 28; fold change (FC) [34]: 3.96
